Laboratory results taken from ChEMBL document CHEMBL5214971, “Multiple approaches to repurposing drugs for neuroblastoma” (Bioorg Med Chem, 2022).
pIC50: −log10 of the molar value.

Tests used:
HT-1080 = assay: Anticancer activity against human HT-1080 cells assessed as reduction in cell viability incubated for 48 hrs by resazurin dye based fluorescence assay; assay type: functional; details: HT-1080, 48 h
Summary of the method: (§1)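 Cells seeded at 1×10^4 cells/well in DMEM/Ham's F12 (1:1, L-glutamine, 15 mM HEPES) with 10% FBS, 37°C, 5% CO2. Compounds in DMSO, 50 μM then two-fold over 8 further dilutions to 0.195 μM; 0.5% DMSO final. 48 h exposure. Resazurin 0.0125 mg/ml final, read 3 h (HT1080) or 8 h (SH-SY5Y, SK-N-AS) at Ex 544/Em 590 nm. Inhibition relative to DMSO control; triplicates, ≥2 experiments.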

SH-SY5Y = assay: Anticancer activity against human SH-SY5Y cells assessed as reduction in cell viability incubated for 48 hrs by resazurin dye based fluorescence assay; assay type: functional; summary of the method: as §1
SK-N-AS = assay: Anticancer activity against human SK-N-AS cells assessed as reduction in cell viability incubated for 48 hrs by resazurin dye based fluorescence assay; assay type: functional; summary of the method: as §1
[1] = Cytotoxicity against human HeLa cells assessed as reduction in cell viability incubated for 48 hrs by CellTiter Glo assay; assay type: toxicity, cell-based
[2] = Cytotoxicity against African green monkey Vero 76 cells assessed as reduction in cell viability; assay type: toxicity, cell-based; details: African green monkey (Chlorocebus sabaeus)
[3] = biological target: Maternal embryonic leucine zipper kinase (Homo sapiens) (UniProt Q14680); assay: Inhibition of MELK (unknown origin) at 1 uM by Adapta assay
Sequence of Maternal embryonic leucine zipper kinase (Homo sapiens) (Q14680 whole entry, looked up): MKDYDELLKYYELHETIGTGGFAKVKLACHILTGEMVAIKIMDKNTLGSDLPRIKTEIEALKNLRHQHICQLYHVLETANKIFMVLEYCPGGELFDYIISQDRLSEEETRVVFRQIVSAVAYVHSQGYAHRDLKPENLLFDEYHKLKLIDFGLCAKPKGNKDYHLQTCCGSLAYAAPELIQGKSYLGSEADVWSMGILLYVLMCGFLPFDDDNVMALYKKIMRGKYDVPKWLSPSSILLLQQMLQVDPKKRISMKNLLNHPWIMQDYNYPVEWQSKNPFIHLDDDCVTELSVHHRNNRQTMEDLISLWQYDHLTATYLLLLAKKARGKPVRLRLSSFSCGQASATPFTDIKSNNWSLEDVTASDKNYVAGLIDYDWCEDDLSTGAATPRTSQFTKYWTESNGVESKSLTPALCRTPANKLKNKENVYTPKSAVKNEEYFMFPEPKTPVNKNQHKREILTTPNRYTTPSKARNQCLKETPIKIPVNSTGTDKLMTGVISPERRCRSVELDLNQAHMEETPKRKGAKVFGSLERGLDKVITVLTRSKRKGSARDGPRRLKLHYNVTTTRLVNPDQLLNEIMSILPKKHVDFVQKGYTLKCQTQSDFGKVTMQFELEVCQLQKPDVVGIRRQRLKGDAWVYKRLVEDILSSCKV

[4] = Cytotoxicity against human A549-ACE2 cells expressing ACE2 assessed as reduction in cell viability by CytoTox-Glo assay; assay type: toxicity, cell-based
[5] = biological target: Calcium/calmodulin-dependent protein kinase type 1 (Homo sapiens) (UniProt Q14012); assay: Inhibition of CAMK1 (unknown origin) at 1 uM by Adapta assay
Sequence of Calcium/calmodulin-dependent protein kinase type 1 (Homo sapiens) (Q14012 whole entry, looked up): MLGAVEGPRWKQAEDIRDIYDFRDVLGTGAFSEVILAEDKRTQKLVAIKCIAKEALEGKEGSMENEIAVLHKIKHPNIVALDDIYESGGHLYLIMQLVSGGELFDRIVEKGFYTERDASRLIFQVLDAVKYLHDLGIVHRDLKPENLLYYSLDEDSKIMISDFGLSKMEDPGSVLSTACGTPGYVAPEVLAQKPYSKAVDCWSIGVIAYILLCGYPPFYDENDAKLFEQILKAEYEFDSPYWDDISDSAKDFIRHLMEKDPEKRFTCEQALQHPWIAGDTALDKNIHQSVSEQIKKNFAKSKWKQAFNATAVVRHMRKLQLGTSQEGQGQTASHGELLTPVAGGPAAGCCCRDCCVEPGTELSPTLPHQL

[6] = biological target: Cathepsin D (Homo sapiens) (UniProt P07339); assay: Inhibition of cathepsin D (unknown origin) using MCA labelled GKPILFFRLK(Dnp)-D-R-NH as substrate at 200 uM preincubated for 15 mins followed by substrate addition and measured after 2 hrs by fluorometer analysis; details: time 135.0 min
Sequence of Cathepsin D (Homo sapiens) (P07339 65-162 limits assumed): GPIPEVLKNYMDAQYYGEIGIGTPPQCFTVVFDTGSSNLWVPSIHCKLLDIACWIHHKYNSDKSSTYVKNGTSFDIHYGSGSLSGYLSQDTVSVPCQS
Sequence of Cathepsin D (Homo sapiens) (P07339 169-412 limits assumed): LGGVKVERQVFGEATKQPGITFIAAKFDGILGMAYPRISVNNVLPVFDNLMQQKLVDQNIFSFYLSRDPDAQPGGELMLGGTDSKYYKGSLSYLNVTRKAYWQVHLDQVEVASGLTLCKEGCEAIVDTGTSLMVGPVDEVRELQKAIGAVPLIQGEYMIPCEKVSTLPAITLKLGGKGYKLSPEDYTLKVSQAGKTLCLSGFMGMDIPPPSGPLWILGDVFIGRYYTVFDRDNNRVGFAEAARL

| Structure (SMILES) | pIC50 (HT-1080) | pIC50 (SH-SY5Y) | pIC50 (SK-N-AS) | also measured |
| --- | --- | --- | --- | --- |
| COc1ccc2nc3cc(Cl)ccc3c(Nc3ccc(O)c(CN4CCCC4)c3)c2c1 | 5.44 | 5.92 | 5.41 | – |
| Cc1ccc(S(=O)(=O)/C=C/C#N)cc1 | – | 6.07 | 5.91 | – |
| COc1ccc2nc3cc(Cl)ccc3c(Nc3cc(CN4CCCC4)c(O)c(CN4CCCC4)c3)c2c1 | 4.86 | 5.01 | – | – |
| CCCCCCCCc1ccc(CCC(N)(CO)CO)cc1 [FINGOLIMOD] | – | 5.33 | 5.21 | – |
| COc1ccc2nc3cc(Cl)ccc3c(Nc3cc(CN4CCCC4)c(O)c(CN4CCCC4)c3)c2n1 [PYRONARIDINE] | 5.37 | 5.77 | 5.46 | IC50 at 48 h [1]: 3.1 µM; pIC50 [2]: 5.89; inhibition [3]: 31%; pIC50 [4]: < 5.00; inhibition [5]: 35%; inhibition [6]: > 50% |
| CCN(CC)CCCC(C)Nc1c2ccc(Cl)cc2nc2ccc(OC)cc12 (centres undefined) [QUINACRINE] | 4.54 | 5.07 | – | – |

Further compounds by rising pIC50 (SH-SY5Y), results first:

| pIC50 (HT-1080) | pIC50 (SH-SY5Y) | pIC50 (SK-N-AS) | Structure (SMILES) | also measured |
| --- | --- | --- | --- | --- |
| 5.22 | 5.47 | 5.27 | COc1ccc2nc3cc(Cl)ccc3c(Nc3cc(CN(C)C)c(O)c(CN(C)C)c3)c2c1 | – |
| – | 5.80 | 5.35 | CN1CCN(c2ccc(C(=O)Nc3n[nH]c4ccc(Cc5cc(F)cc(F)c5)cc34)c(NC3CCOCC3)c2)CC1 [ENTRECTINIB] | – |
| – | 6.04 | 4.92 | C[C@@H](Oc1cc(-c2cnn(C3CCNCC3)c2)cnc1N)c1c(Cl)ccc(F)c1Cl [CRIZOTINIB] | – |
| – | 6.06 | 5.63 | O=C(Nc1ccc([N+](=O)[O-])cc1Cl)c1cc(Cl)ccc1O [NICLOSAMIDE] | – |
